# Experimental data as given in ChEMBL document CHEMBL4673340 (J Med Chem, 2020).
# Active and inactive are the calls of the source. No cut-off for these calls is given here.
# Columns and labels:
# [1] = Unbound fraction in mouse plasma; assay type: ADME, cell-free
# Cytochrome P450 2D6 = Cytochrome P450 2D6 (Homo sapiens, UniProt P10635); assay: Inhibition of CYP2D6 (unknown origin); assay type: ADME
# [2] = Clearance in mouse liver microsomes; assay type: ADME, Microsome; conditions: read-out: CLH
# [3] = Cmax in Sprague-Dawley rat at 5 mg/kg, po by LC-MS/MS analysis; conditions: in vivo
# [4] = molecular target: Protein mono-ADP-ribosyltransferase PARP6 (Homo sapiens, UniProt Q2NL67); assay: Inhibition of PARP-6 (unknown origin) pre-incubated for 30 mins before addition of activated DNA and NAD by chemiluminescent assay
# Procedure, shortened: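 Chemiluminescent kit assay. Histone-coated wells were incubated for 30 min with the PARP isoform and increasing inhibitor concentrations. A substrate mix of NAD plus biotinylated NAD with activated DNA was then added. The biotinylated PARylation product was read with streptavidin-HRP and HRP substrate. IC50 was taken from residual enzyme activity across the concentration series.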
# [5] = Toxicity in BALB/c nude mouse xenografted with human MDA-MB-436 cells assessed as induction of body weight loss at 1.6 to […], po BID for 28 days followed by treatment was interruption and monitored for additional 2 months; assay type: organism-based; conditions: in vivo, dose 1.6-3.1 mg/kg, time 28 day
# NCI-H209 = assay: Potentiation of TMZ-induced antitumor activity against human NCI-H209 cells xenografted in BALB/c nude mouse assessed as tumor relapse rate at […], po BID for 28 days and co-treated with 50 mg/kg, po QD TMZ for 5 consecutive days at start of study and again 14 days later and measured after 68 days; assay type: functional, organism-based; conditions: time 28.0 day
# MDA-MB-231 = assay: Antiproliferation activity against human MDA-MB-231 cells incubated for 7 days by CellTiter-Glo luminescent cell viability assay; assay type: functional, cell-based; conditions: MDA-MB-231, 168 h
# Procedure, shortened: (§1)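 Seeding density is set per line for log growth over 7 days. Cells attach 16 h, then are treated in duplicate with a 10-point dilution series for 7 days. CellTiter-Glo luminescence (ATP) is read, and viability is expressed relative to mock-treated control. EC50 is the mean of three independent experiments run in triplicate.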
# Cytochrome P450 2C9 = Cytochrome P450 2C9 (Homo sapiens, UniProt P11712); assay: Inhibition of CYP2C9 (unknown origin); assay type: ADME
# [6] = Toxicity in BALB/c nude mouse xenografted with human NCI-H209 cells assessed as drug tolerability at […], po BID for 28 days and co-treated with 50 mg/kg, po QD TMZ for 5 consecutive days at start of study and again 14 days later relative to TMZ alone; assay type: organism-based; conditions: in vivo, dose 0.75 mg/kg, time 28 day
# [7] = Oral bioavailability in Beagle dog at 2 mg/kg by LC-MS/MS analysis; assay type: ADME, organism-based, Canis lupus familiaris; conditions: in vivo
# Procedure, shortened: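 Beagle dogs, three per group. iv 1 mg/kg in 25% DMA in water; oral 2 mg/kg. Values are means of three dogs.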
# [8] = Volume of distribution at steady state in Sprague-Dawley rat at 2 mg/kg, iv by LC-MS/MS analysis; assay type: ADME, organism-based; conditions: in vivo, read-out: Vdss
# Procedure, shortened: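 Pharmacokinetics in Sprague-Dawley rats, three per group. iv 2 mg/kg in 38% DMA in water; po 5 mg/kg. Plasma was protein-precipitated, diluted with water and analysed by LC-MS/MS using an acetonitrile/0.1% formic acid gradient. Values are means of three rats.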
# [9] = Cmax in Beagle dog at 2 mg/kg, po by LC-MS/MS analysis; assay type: ADME, organism-based, Canis lupus familiaris; parameters: route oral, dose 2 mg/kg; conditions: in vivo
# Procedure, shortened: (§2)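 Three Beagle dogs; iv dose 1 mg/kg in 25% DMA in water; oral dose 2 mg/kg in 0.5% CMC-Na. Plasma drug concentrations are measured by LC–MS/MS. Values are the mean of three dogs.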
# [10] = Volume of distribution at steady state in ICR mouse at 1 mg/kg, iv by LC-MS/MS analysis; assay type: ADME, organism-based; conditions: in vivo, read-out: Vdss
# Procedure, shortened: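 Three ICR mice per arm. iv dose 1 mg/kg in 5% DMA in water; oral dose 10 mg/kg in 0.5% MC. Plasma was processed by protein precipitation, diluted with water and quantified by LC-MS/MS (C18 column, acetonitrile/0.1% formic acid gradient). Values are means of three animals.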
# [11] = Half life in Sprague-Dawley rat at 5 mg/kg, po by LC-MS/MS analysis; conditions: in vivo
# SK-BR-3 = assay: Antiproliferation activity against human SK-BR-3 cells incubated for 7 days by CellTiter-Glo luminescent cell viability assay; assay type: functional, cell-based; conditions: SK-BR-3, 168 h; procedure, shortened: as §1
# [12] = Half life in ICR mouse at 1 mg/kg, iv by LC-MS/MS analysis; assay type: ADME, organism-based; conditions: in vivo
# Procedure, shortened: (§3)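 Male/female unspecified ICR mice, n=3 per route. Intravenous 1 mg/kg in 5% DMA in water; oral 10 mg/kg in 0.5% MC. Plasma is processed by protein precipitation and analysed by LC–MS/MS using an acetonitrile/0.1% formic acid gradient. Values are means of the three animals.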
# [13] = AUC (0 to infinity) in Beagle dog at 2 mg/kg, po by LC-MS/MS analysis; assay type: ADME, organism-based, Canis lupus familiaris; parameters: route oral, time infinity, dose 2 mg/kg; conditions: in vivo; procedure, shortened: as §2
# [14] = AUC (0 to infinity) in Sprague-Dawley rat at 2 mg/kg, iv by LC-MS/MS analysis; assay type: ADME, organism-based; parameters: time infinity, route intravenous, dose 2 mg/kg; conditions: in vivo
# Procedure, shortened: (§4)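 Sprague-Dawley rats (n=3) get 2 mg/kg iv formulated in 38% DMA in water. Plasma is protein-precipitated and quantified by LC–MS/MS (C18, acetonitrile/0.1% formic acid gradient). Parameters are means of the three rats.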
# [15] = Clearance in Beagle dog at 1 mg/kg, iv by LC-MS/MS analysis; assay type: ADME, organism-based, Canis lupus familiaris; conditions: in vivo; procedure, shortened: as §2
# [16] = Half life in ICR mouse at 10 mg/kg, po by LC-MS/MS analysis; assay type: ADME, organism-based; conditions: in vivo; procedure, shortened: as §3
# MDA-MB-436 = assay: Antiproliferation activity against human MDA-MB-436 cells expressing BRCA1 mutant incubated for 7 days by CellTiter-Glo luminescent cell viability assay; assay type: functional, cell-based; conditions: MDA-MB-436, 168 h; procedure, shortened: as §1
# [17] = molecular target: Broad substrate specificity ATP-binding cassette transporter ABCG2 (Homo sapiens, UniProt Q9UNQ0); assay: Inhibition of BCRP (unknown origin) up to 30 uM
# [18] = Clearance in Sprague-Dawley rat at 2 mg/kg, iv by LC-MS/MS analysis; assay type: ADME, organism-based; conditions: in vivo; procedure, shortened: as §4
# [19] = AUC (0 to infinity) in ICR mouse at 10 mg/kg, po by LC-MS/MS analysis; assay type: ADME, organism-based; parameters: time infinity, route oral, dose 10 mg/kg; conditions: in vivo; procedure, shortened: as §3
# [20] = Ratio of drug level in brain to plasma of C57BL/6 mouse brain at 10 mg/kg, po after 4 hrs; assay type: ADME, organism-based
# Procedure, shortened: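 C57BL/6 mice were given 10 mg/kg po in 0.5% MC and sampled at 1, 2 and 4 h. Brain was homogenized in 3 volumes of saline, and brain and plasma were protein-precipitated with acetonitrile, then measured by LC-MS/MS. Brain (ng/g) was expressed as a percentage of plasma (ng/mL). Values are means of three mice.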
# [21] = molecular target: Solute carrier family 22 member 6 (Homo sapiens, UniProt Q4U2R8); assay: Inhibition of OAT1 (unknown origin)
# [22] = Tmax in Sprague-Dawley rat at 5 mg/kg, po by LC-MS/MS analysis; conditions: in vivo
# Sequence of Solute carrier family 22 member 6 (Q4U2R8 whole entry): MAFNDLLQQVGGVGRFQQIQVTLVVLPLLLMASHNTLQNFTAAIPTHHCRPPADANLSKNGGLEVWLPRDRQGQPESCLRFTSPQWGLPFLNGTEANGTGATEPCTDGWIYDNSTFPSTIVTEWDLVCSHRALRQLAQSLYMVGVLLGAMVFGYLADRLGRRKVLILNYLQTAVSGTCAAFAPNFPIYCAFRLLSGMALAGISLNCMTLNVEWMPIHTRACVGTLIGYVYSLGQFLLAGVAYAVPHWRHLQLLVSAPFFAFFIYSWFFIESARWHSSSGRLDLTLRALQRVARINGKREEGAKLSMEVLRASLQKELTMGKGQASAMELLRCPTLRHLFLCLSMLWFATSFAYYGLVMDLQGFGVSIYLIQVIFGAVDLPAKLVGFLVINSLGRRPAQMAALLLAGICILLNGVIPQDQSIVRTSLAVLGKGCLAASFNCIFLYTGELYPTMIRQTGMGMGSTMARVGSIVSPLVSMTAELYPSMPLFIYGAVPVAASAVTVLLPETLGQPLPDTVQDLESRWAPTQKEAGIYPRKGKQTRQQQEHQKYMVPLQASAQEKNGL
# Sequence of Cytochrome P450 2C9 (P11712 whole entry): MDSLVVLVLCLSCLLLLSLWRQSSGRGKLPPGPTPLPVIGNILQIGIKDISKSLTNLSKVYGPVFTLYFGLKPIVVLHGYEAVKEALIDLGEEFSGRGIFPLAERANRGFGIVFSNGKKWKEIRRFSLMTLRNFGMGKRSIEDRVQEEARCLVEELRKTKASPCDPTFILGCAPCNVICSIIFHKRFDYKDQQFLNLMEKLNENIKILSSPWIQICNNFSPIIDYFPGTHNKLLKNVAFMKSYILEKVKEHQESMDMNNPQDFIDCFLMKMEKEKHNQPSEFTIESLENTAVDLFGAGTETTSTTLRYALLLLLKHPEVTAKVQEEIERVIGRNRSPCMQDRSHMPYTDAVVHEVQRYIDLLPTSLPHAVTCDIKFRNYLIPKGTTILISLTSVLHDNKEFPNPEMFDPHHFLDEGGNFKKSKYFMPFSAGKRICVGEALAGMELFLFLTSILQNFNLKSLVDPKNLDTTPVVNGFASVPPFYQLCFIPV
# Sequence of Protein mono-ADP-ribosyltransferase PARP6 (Q2NL67 whole entry, canonical isoform): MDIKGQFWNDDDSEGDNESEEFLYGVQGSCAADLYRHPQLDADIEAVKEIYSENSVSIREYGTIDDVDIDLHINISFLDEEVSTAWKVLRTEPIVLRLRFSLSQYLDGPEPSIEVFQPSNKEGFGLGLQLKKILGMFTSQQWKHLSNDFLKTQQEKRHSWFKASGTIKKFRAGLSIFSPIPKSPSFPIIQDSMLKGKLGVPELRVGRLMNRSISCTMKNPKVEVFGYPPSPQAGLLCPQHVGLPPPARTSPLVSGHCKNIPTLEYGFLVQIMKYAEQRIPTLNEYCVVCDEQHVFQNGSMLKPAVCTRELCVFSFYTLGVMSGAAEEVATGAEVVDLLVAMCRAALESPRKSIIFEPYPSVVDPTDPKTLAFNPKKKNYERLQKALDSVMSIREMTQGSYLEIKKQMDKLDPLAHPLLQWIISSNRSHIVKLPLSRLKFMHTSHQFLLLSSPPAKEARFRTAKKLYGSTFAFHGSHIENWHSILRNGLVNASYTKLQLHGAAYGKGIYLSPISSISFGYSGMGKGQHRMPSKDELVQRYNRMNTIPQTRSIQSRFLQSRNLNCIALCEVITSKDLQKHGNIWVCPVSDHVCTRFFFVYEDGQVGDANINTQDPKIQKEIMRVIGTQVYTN
# Sequence of Broad substrate specificity ATP-binding cassette transporter ABCG2 (Q9UNQ0 whole entry): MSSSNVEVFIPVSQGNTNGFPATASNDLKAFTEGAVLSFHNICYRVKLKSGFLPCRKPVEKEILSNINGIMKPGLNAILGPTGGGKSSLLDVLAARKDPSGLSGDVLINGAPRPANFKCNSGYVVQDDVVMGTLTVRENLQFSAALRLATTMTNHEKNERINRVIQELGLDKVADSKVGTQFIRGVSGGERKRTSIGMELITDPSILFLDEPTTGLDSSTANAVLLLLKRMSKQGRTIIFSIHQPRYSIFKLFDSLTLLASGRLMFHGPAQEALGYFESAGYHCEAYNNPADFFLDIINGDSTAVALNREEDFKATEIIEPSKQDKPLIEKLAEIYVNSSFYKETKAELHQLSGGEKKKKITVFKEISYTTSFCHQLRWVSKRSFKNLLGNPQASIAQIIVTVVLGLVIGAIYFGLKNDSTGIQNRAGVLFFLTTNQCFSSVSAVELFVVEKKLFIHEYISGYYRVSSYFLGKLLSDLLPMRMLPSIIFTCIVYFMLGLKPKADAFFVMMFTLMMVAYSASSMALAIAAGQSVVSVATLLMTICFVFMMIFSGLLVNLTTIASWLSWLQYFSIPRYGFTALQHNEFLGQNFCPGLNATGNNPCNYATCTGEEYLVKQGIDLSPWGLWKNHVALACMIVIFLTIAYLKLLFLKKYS
# Sequence of Cytochrome P450 2D6 (P10635 whole entry): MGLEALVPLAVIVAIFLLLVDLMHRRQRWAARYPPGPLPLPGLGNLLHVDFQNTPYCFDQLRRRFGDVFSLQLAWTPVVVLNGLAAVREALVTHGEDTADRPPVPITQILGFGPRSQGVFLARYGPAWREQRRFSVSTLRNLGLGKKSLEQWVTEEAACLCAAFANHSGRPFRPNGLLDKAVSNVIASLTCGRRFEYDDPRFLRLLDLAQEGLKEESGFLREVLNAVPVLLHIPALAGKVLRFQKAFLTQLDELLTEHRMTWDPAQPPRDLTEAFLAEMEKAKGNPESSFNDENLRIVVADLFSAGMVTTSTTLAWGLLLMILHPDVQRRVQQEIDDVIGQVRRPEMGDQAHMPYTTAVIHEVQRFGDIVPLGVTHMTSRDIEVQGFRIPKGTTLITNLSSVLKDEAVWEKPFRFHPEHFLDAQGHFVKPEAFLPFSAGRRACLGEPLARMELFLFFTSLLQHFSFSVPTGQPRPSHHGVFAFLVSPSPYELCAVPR
smiles,measurement,setting,value
C[C@]12CCCN1CC1=NNC(=O)c3cc(F)cc4[nH]c2c1c34 [PAMIPARIB],fraction unbound,[1],0.15
same,IC50,Cytochrome P450 2D6,> 10 µM
same,CLint scaled,[2],12.9 mL/min/kg
same,Cmax,[3],861 ng/mL
same,IC50,[4],> 100 µM
same,Activity,[5],Non-Toxic
same,Activity,NCI-H209,Active
same,EC50,MDA-MB-231,> 10 µM
same,IC50,Cytochrome P450 2C9,> 10 µM
same,Activity,[6],Non-Toxic
same,bioavailability,[7],72.6%
same,Vd,[8],6.92 L/kg
same,Cmax,[9],502 ng/mL
same,Vd,[10],5.65 L/kg
same,half-life,[11],5.5 h
same,EC50,SK-BR-3,> 10 µM
same,half-life,[12],3.95 h
same,AUC(0-inf),[13],1600 ng·h/mL
same,AUC(0-inf),[14],1480 ng·h/mL
same,CL,[15],15.2 mL/min/kg
same,half-life,[16],3.16 h
same,EC50,MDA-MB-436,0.0106 µM
same,inhibition (INH),[17],Not Active
same,clearance,[18],22.7 mL/min/kg
same,AUC,[19],5521 ng·h/mL
same,BPR,[20],19.1%
same,IC50,[21],47.8 µM
same,Tmax,[22],1 h
